# About 350 (0.11%) of roughly 330,000 compounds were called active.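 Rule for the calls: active = activation above the mean of all tested compounds plus 3 SD (cut at about 21% in these data); inactive = the rest.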 What follows is part of a selection rich in actives, with near analogues and random picks from the rest.
# Molecular target: Caspase-3 (Homo sapiens) (UniProt P42574)
# Assay: activators of human procaspase-3 D3A mutant, primary screen, biochemical, absorbance, PC-3 D3A mutant, single concentration (AID 463141);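 note: 0% = DMSO alone and 100% = DMSO wells spiked with extra 5 µM PC-3 D3A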
# Settings: recombinant procaspase-3 D3A, Ac-DEVD-pNA absorbance 405 nm; at 8.5 µM; hits give high values
# In short: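 Assay system – Procaspase-3 D3A mutant · Benchmarks – DMSO low control, extra-enzyme high control · Technique – 405 nm absorbance of p-nitroaniline, reads at 0 and 120 min · Doses – 8.5 µM nominal · Measure – % activation between DMSO and enzyme-spiked controls · Also added – Ac-DEVD-pNA chromogenic peptide substrate · Schedule – 1 h compound preincubation, 2 h substrate hydrolysis at 25 °C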
# Sequence of Caspase-3 (Homo sapiens) (P42574 whole entry D9A/D28A/D175A): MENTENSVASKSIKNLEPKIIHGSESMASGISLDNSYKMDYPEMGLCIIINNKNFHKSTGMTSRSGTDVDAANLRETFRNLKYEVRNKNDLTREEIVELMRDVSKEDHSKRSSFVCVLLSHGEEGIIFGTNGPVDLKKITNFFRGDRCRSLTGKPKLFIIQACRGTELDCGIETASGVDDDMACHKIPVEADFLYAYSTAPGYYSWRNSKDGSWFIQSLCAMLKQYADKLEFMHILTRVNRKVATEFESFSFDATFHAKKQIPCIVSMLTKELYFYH
row,Compound,activation
1,CCC(C)(C)NC(=O)c1cc([N+](=O)[O-])ccc1N1CCCCC1,-7.67% (inactive)
2,Cc1cccc(NC(=O)c2cccc(C(=O)Nc3cccc(C)c3C)n2)c1C,-5.05% (inactive)
3,CCCc1cc(=O)[nH]c(SCC(=O)Nc2ccc(C(=O)Nc3ccccc3OC)cc2)n1,0.24% (inactive)
4,CCOc1ccc2nc(NCCNS(=O)(=O)c3ccccc3)c(C#N)cc2c1,27.3% (active)
5,COc1ccc(CSc2nc(N3CCOCC3)c3c(c2C#N)CC(C)(C)OC3)cc1,-2.72% (inactive)
6,C=CCn1c(SCc2nnc(-c3ccccc3)o2)nnc1C(O)c1ccccc1 (stereo not given),-1.35% (inactive)
7,CC(=O)Nc1ccc(NC(=O)C(C)OC(=O)c2ccccc2C(=O)c2ccc(Cl)c([N+](=O)[O-])c2)cc1 (stereo not given),-0.74% (inactive)
8,CCCN(C(=O)c1nc2nccc(C)n2n1)c1c(N)n(Cc2ccccc2)c(=O)[nH]c1=O,1.38% (inactive)
9,COc1ccc2[nH]c3c(c2c1)CCN1C(=O)C(CC(=O)NCCc2ccccn2)C[C@H](C(=O)N2CCOCC2)[C@@]31C (stereo not given in full),0.02% (inactive)
10,Cc1ccc(NC(=O)Nc2cc(-c3ccccc3)nn2C)cc1Cl,-13.2% (inactive)
11,CN(CC1CCCO1)S(=O)(=O)c1ccc(C(=O)Nc2ccc(F)cc2)cc1 (stereo not given),-2.76% (inactive)
12,Cc1cc(C)c2c(-n3cccc3)c(C(=O)NNS(=O)(=O)c3ccc(F)cc3)sc2n1,-8.55% (inactive)
13,COc1cc(CN2CCN(Cc3ccc(C)cc3)CC2)c([N+](=O)[O-])cc1OC,8.01% (inactive)
14,CCc1ccc2oc(-c3ccc(N)cc3)nc2c1,5.03% (inactive)
15,CC(=O)Oc1ccccc1C1=NN(C(C)=O)C(c2ccccc2)C1 (stereo not given),1.13% (inactive)
16,CSc1nsc(SC)c1NC(=O)OC1CCCCC1,-22.8% (inactive)
17,CN(C)/C=C(/C(=O)c1ccc(F)cc1)S(=O)(=O)c1ccc(F)cc1,2.38% (inactive)
18,CCOC(=O)C1=CN(Cc2ccc(Br)cc2)S(=O)(=O)NC1C (stereo not given),-3.39% (inactive)

row,Compound,activation
1,COc1ccccc1NS(=O)(=O)c1ccc(C(=O)N2CCN(c3ccccc3O)CC2)cc1,21.8% (active)
2,COc1ccc(NC(=S)N2N=CCC2c2ccccc2)cc1 (stereo not given),11.4% (inactive)
3,COc1ccc(/C=N/Nc2ccccc2C(=O)O)cc1,1% (inactive)
4,CC1=C(C(=O)OC(C)(C)C)C(c2ccc(Br)cc2)NC(=O)N1CCCC(=O)O (stereo not given),1.2% (inactive)
5,CCCCNc1nc2ccccc2nc1NS(=O)(=O)c1cccs1,10.7% (inactive)
6,CCOc1ccc2c(=O)c(-c3ccc4c(c3)OCCCO4)c(C)oc2c1,-0.35% (inactive)
7,CN(CCc1ccccn1)C(=O)c1ccc(OC2CCN(CCc3ccccc3)CC2)cc1,-3.49% (inactive)
8,CN1CCN(CCNC(=O)Nc2ccccc2[N+](=O)[O-])CC1,4.28% (inactive)
9,CN(CC(=O)NC1CCN(Cc2ccccc2)CC1)S(=O)(=O)c1ccc(Cl)s1,5.81% (inactive)
10,COC(=O)C1=C(C)N(C(C)c2ccccc2)C(=O)/C1=C\c1ccco1 (stereo not given),1.04% (inactive)
11,COc1ccc(CN2[C@@H](CC(=O)O)c3cc(F)ccc3S2(=O)=O)cc1,3.51% (inactive)
12,COc1cc(C(=O)NC2CCN(Cc3ccccc3)CC2)cc(Cl)c1OC(C)C,4.82% (inactive)
13,O=C(c1ccc(N2CCOCC2)c([N+](=O)[O-])c1)N1CCN(S(=O)(=O)c2cccs2)CC1,-3.64% (inactive)
14,C=CCNc1nc(Nc2ccc(Cl)cc2)nc(OC)n1,3.18% (inactive)
15,COc1ccc(C)cc1NC(=O)NCc1ccccn1,-10.4% (inactive)
16,O=C(NCc1cccs1)C(=O)NCC1OCCCN1S(=O)(=O)c1ccc(F)cc1 (stereo not given),1.51% (inactive)
17,CN(C)CCNC(=O)C(C(=O)c1ccccc1)n1ccccc1=O (stereo not given),2.49% (inactive)

# Reference: PubChem BioAssay AID463141 (The Scripps Research Institute Molecular Screening Center, 2010)
